According to ChEMBL document CHEMBL3098083, “Curcumin glucuronides: assessing the proliferative activity against human cell lines” (Bioorg Med Chem, 2014):
pIC50: −log10 of the molar value.

Key:
[1] = Antiproliferative activity against human KBM5 cells after 72 hrs by MTT assay; type: functional, cell-based; settings: KBM5, 72 h
Summary of the method: (§1)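 Cells seeded at 5 × 10^3 per well in triplicate and exposed to 1, 5, 10, 25, 50, 100 or 200 μM for 72 h at 37 °C. MTT was added for 2 h, then SDS/DMF extraction buffer overnight, and A570 was read. Results are % viability, mean ± SD. Media: KBM-5 in IMDM/15% FBS; Jurkat and U266 in RPMI 1640; A549 in DMEM/10% FBS; all with penicillin/streptomycin.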

[2] = system: KBM5; test: Inhibition of TNF-induced NF-kappaB activation in human KBM5 cells at 50 uM preincubated for 4 hrs followed by TNF addition measured after 30 mins by EMSA relative to control; type: cell-based
Summary of the method: (§2)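 KBM-5 cells (IMDM, 15% FBS) were pretreated 4 h, then stimulated with bacteria-derived human recombinant TNF at 0.1 nM for 30 min. Nuclear extracts (15 μg protein) were incubated with 16 fmol 32P-labelled 45-mer HIV-LTR NF-κB oligonucleotide for 30 min at 37 °C. Complexes were resolved on 6.6% native polyacrylamide gels, and bands were quantified by phosphorimaging.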

[3] = system: KBM5; test: Inhibition of TNF-induced NF-kappaB activation in human KBM5 cells at 25 uM preincubated for 4 hrs followed by TNF addition measured after 30 mins by EMSA relative to control; type: cell-based; summary of the method: as §2
[4] = Antiproliferative activity against human U266 cells after 72 hrs by MTT assay; type: functional, cell-based; settings: U-266, 72 h; summary of the method: as §1
[5] = system: KBM5; test: Inhibition of TNF-induced NF-kappaB activation in human KBM5 cells at 10 uM preincubated for 4 hrs followed by TNF addition measured after 30 mins by EMSA relative to control; type: cell-based; summary of the method: as §2
[6] = system: A549; test: Antiproliferative activity against human A549 cells after 72 hrs by MTT assay; type: functional, cell-based; settings: A549, 72 h; summary of the method: as §1
[7] = system: Jurkat; test: Antiproliferative activity against human Jurkat cells after 72 hrs by MTT assay; type: functional, cell-based; summary of the method: as §1

pIC50 [6] | pIC50 [7] | Structure (SMILES) | pIC50 [1] | fold change (FC) [2] | fold change (FC) [3] | pIC50 [4] | fold change (FC) [5]
4.76 | 5.37 | COc1cc(/C=C/C(=O)CC(=O)/C=C/c2ccc(O)c(OC)c2)ccc1O [CURCUMIN] | 5.42 | 0.8 | 1 | 5.12 | 3
< 3.70 | < 3.70 | COc1cc(/C=C/C(=O)/C=C(O)/C=C/c2ccc(O[C@@H]3O[C@H](C(=O)O)[C@@H](O)[C@H](O)[C@H]3O)c(OC)c2)ccc1O[C@@H]1O[C@H](C(=O)O)[C@@H](O)[C@H](O)[C@H]1O | < 3.70 | 5.5 | 5.6 | < 3.70 | 5.6
< 3.70 | < 3.70 | COc1cc(/C=C/C(O)=C/C(=O)/C=C/c2ccc(O[C@@H]3O[C@H](C(=O)O)[C@@H](O)[C@H](O)[C@H]3O)c(OC)c2)ccc1O | < 3.70 | 5.1 | 5.3 | < 3.70 | 5.3
